{"source": "ChEMBL document CHEMBL1909555", "about": "“Synthesis and antimalarial activity of thioetherhydroxyethylsulfonamides, potential aspartyl protease inhibitors, Part 3” (Eur J Med Chem, 2011)", "key": {"Plasmodium falciparum": {"system": "Plasmodium falciparum", "test": "Antimalarial activity against chloroquine resistant, mefloquine sensitive Plasmodium falciparum W2 infected in human erythrocytes by [3H]-hypoxanthine incorporation assay", "assay_type": "functional, organism-based"}, "[1]": {"test": "Cytotoxicity against human HepG2 cells after 24 hrs by MTT assay", "assay_type": "cell-based", "details": "read-out: LD50", "outline": "(§1)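 Trypsinized cells seeded at 5 × 10³/well and allowed to adhere 18 h. Compounds added at varied concentrations for 24 h. MTT then added for 3 h, formazan dissolved in DMSO, absorbance read at 570 and 630 nm. Viability taken as % of untreated control after background subtraction, and LD50 derived.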"}, "[2]": {"test": "Cytotoxicity against african green monkey BGMK cells after 24 hrs by MTT assay", "assay_type": "cell-based", "details": "chlorocebus aethiops, read-out: LD50", "outline": "as §1"}}}
{"smiles": "CC(C)(C)OC(=O)N[C@@H](Cc1ccccc1)[C@H](O)CSc1ccccn1", "values": [{"measurement": "IC50", "setting": "Plasmodium falciparum", "result": 31.7, "unit": "µg/mL"}, {"measurement": "CC50 at 24 h", "setting": "[1]", "result": "> 200", "unit": "µg/mL"}, {"measurement": "CC50 at 24 h", "setting": "[2]", "result": "> 200", "unit": "µg/mL"}]}
{"smiles": "CC(C)(C)OC(=O)N[C@@H](Cc1ccccc1)[C@H](O)CSc1ncccn1", "values": [{"measurement": "IC50", "setting": "Plasmodium falciparum", "result": "> 50", "unit": "µg/mL"}, {"measurement": "CC50 at 24 h", "setting": "[1]", "result": 197, "unit": "µg/mL"}, {"measurement": "CC50 at 24 h", "setting": "[2]", "result": 170, "unit": "µg/mL"}]}
{"smiles": "O=[N+]([O-])c1ccc(S(=O)(=O)N[C@@H](Cc2ccccc2)[C@H](O)CSc2ccccn2)cc1", "values": [{"measurement": "IC50", "setting": "Plasmodium falciparum", "result": "> 50", "unit": "µg/mL"}, {"measurement": "CC50 at 24 h", "setting": "[1]", "result": "> 200", "unit": "µg/mL"}, {"measurement": "CC50 at 24 h", "setting": "[2]", "result": "> 200", "unit": "µg/mL"}]}
{"smiles": "Cc1ccc(S(=O)(=O)N[C@@H](Cc2ccccc2)[C@H](O)CSc2ccccn2)cc1", "values": [{"measurement": "IC50", "setting": "Plasmodium falciparum", "result": "> 50", "unit": "µg/mL"}, {"measurement": "CC50 at 24 h", "setting": "[1]", "result": 191, "unit": "µg/mL"}, {"measurement": "CC50 at 24 h", "setting": "[2]", "result": 192, "unit": "µg/mL"}]}
{"smiles": "O=[N+]([O-])c1ccc(S(=O)(=O)N[C@@H](Cc2ccccc2)[C@H](O)CSc2ncccn2)cc1", "values": [{"measurement": "IC50", "setting": "Plasmodium falciparum", "result": 15, "unit": "µg/mL"}, {"measurement": "CC50 at 24 h", "setting": "[1]", "result": "> 200", "unit": "µg/mL"}, {"measurement": "CC50 at 24 h", "setting": "[2]", "result": "> 200", "unit": "µg/mL"}]}
{"smiles": "O=S(=O)(N[C@@H](Cc1ccccc1)[C@H](O)CSc1ncccn1)c1ccc(Br)cc1", "values": [{"measurement": "IC50", "setting": "Plasmodium falciparum", "result": 25, "unit": "µg/mL"}, {"measurement": "CC50 at 24 h", "setting": "[1]", "result": 101, "unit": "µg/mL"}, {"measurement": "CC50 at 24 h", "setting": "[2]", "result": 99, "unit": "µg/mL"}]}
